The record followed here is ChEMBL document CHEMBL4017544 (J Med Chem, 2017).

The test system of data set [1] is Mus musculus. Description: Toxicity in db/db mouse assessed as effect on food consumption at 0.65 mg/kg, ip administered trice per week for 12 consecutive weeks measured every other day. In kind it is organism-based. The settings on record: in vivo. The essentials: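 Male db/db mice (8 weeks old, specific pathogen-free, normal chow and filtered water ad libitum) were randomized and dosed i.p. three times weekly for 12 consecutive weeks; vehicle was 5% Tween-80 in 0.9% saline. Body weight and food and water consumption were recorded every other day.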

The test system of data set [2] is Mus musculus. The data set can be described thus: Anti-diabetic nephropathic activity in db/db mouse assessed as reduction in plasma urea nitrogen levels at 0.65 mg/kg, ip administered trice per week for 12 consecutive weeks measured 11 weeks post dose. In kind it is functional, organism-based. The essentials:
(§1)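 Male db/db mice, 8 weeks old, randomized; ip vehicle (5% Tween-80 in 0.9% saline) or drug three times weekly for 12 weeks, n = 6 per group. After 11 weeks, 24 h urine collected for volume, albumin and creatinine, with UACR calculated; blood then sampled for plasma BUN and uric acid. Mean ± SD, one-way ANOVA with Tukey test.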

For data set [3], the system named is Mus musculus. The data set can be described thus: Anti-diabetic nephropathic activity in db/db mouse assessed as reduction in urine albumin to creatinine ratio at 0.65 mg/kg, ip administered trice per week for 12 consecutive weeks measured at 24 hrs post 11 week administration. Type of data set: functional, organism-based. The essentials:
as §1

Data set [4] deals with Mus musculus. The data set can be described thus: Renoprotective activity in db/db mouse assessed as […] in number of intraglomerular mesangial cells at 0.65 mg/kg, ip administered trice per week for 12 consecutive weeks measured at 11 weeks post dose by H/E-staining based microscopic analysis. In kind it is functional, organism-based. The essentials:
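Male db/db mice, 8 weeks old, were randomized and dosed i.p. three times weekly for 12 weeks (vehicle: 5% Tween-80 in 0.9% saline; n = 6 per group). Kidneys were fixed in 4% PFA and paraffin-embedded. 5 μm sections were stained with HE, PAS or Masson's trichrome and examined at ×400.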

Data set [5] relates to Mus musculus. Description: Renoprotective activity in db/db mouse assessed as reduction in loss of foot processes at 0.65 mg/kg, ip administered trice per week for 12 consecutive weeks measured at 11 weeks post dose by TEM microscopic analysis. Type of data set: functional, organism-based. An outline of the steps:
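Male db/db mice (8 weeks old) were dosed i.p. three times weekly for 12 weeks in 5% Tween-80/0.9% saline, n = 6. Kidney tissue was fixed in 3% glutaraldehyde, cut into 80 nm ultrathin sections and examined by TEM. GBM thickness was measured at 30 random locations from three sections per kidney and averaged per mouse.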

Data set [6] is described as follows: Drug level in Krebs buffer treated with 1-Hydroxyl-2-cyano-3-(4-(methyl-L-glutaminate-N5-yl)-benzyloxy)-12-oxo-oleana-2(3),9(11)-dien-28-oic Acid Methyl Ester assessed as bovine kidney GGT-mediated metabolite formation at 100 uM at pH 7.4 after 8 hrs in presence of porcine liver esterase by HPLC analysis. Conditions: cattle, isolated protein, pH 7.4, 8 h. Type of data set: ADME, Bos taurus. An outline of the steps:
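Substrate at 100 μM in Krebs buffer, pH 7.4, 37 °C, with porcine liver esterase (2 U/mL), GGT (1 U/mL) and Gly-Gly (5 mM) for 8 h, in triplicate; products quantified by HPLC.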

The nature of data set [7]: Drug level in Wistar rat kidney homogenates treated with 1-Hydroxyl-2-cyano-3-(4-(methyl-L-glutaminate-N5-yl)-benzyloxy)-12-oxo-oleana-2(3),9(11)-dien-28-oic Acid Methyl Ester assessed as GGT-mediated metabolite formation at 100 uM after 8 hrs by HPLC analysis. Type of data set: ADME, tissue-based. The settings on record: tissue homogenate. The essentials: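 Plasma, and kidney and liver homogenates in PBS, from three Wistar rats; substrate added at 100 μM at 37 °C; metabolite measured by HPLC every 60 min for 8 h; mean ± SD of three experiments.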

Data set [8] addresses Kelch-like ECH-associated protein 1 (Homo sapiens) (UniProt Q14145). The data set can be described thus: Inhibition of Keap1/Nrf2 (unknown origin) interaction transfected in HEK293 cells assessed as increase in cytosolic HO-1 levels after 48 hrs by Western blot analysis. Type of data set: cell-based. An outline of the steps: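 HEK293 cells grown in high-glucose DMEM with 10% FBS were treated in triplicate at 200 or 1000 nM for 48 h. Nuclear and cytosolic Nrf2, HO-1 and cytoplasmic NQO1 were measured by western blot with specific antibodies, with TBP and β-actin among the probed proteins. The nuclear/cytosolic Nrf2 ratio was derived from these blots. Three independent experiments, mean ± SD.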

Data set [9] has as its system Mus musculus. Description: Antidiabetic nephropathic activity in db/db mouse assessed as reduction in urinary albumin at 1 to 2 mg/kg, ip administered thrice per week for 12 consecutive weeks measured at 24 hrs post 11 week administration. In kind it is functional, organism-based. An outline of the steps:
as §1

The nature of data set [10]: Drug level in Sprague-Dawley rat kidney at 30 mg/kg, ip measured at 30 mins by LC-MS/MS analysis. In kind it is ADME, organism-based. The settings on record: read-out: Drug uptake. The essentials: (§2)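 Rats given a single ip injection, 20 mg/kg (0.04 mmol) of CDDO-Me or 30 mg/kg (0.04 mmol) of the prodrug; heart, kidney and liver collected over time; parent compound and liberated CDDO-Me measured by LC-MS/MS.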

A short description of data set [11]: Drug level in Sprague-Dawley rat kidney at 30 mg/kg, ip measured at 90 mins by LC-MS/MS analysis. Type of data set: ADME, organism-based. Conditions: read-out: Drug uptake. The essentials: as §2
For another data set, the target named is hERG (KCNH2) (Homo sapiens, UniProt Q12809). The data set can be described thus: Inhibition of human ERG expressed in CHO cells at 200 uM at -80 mV holding potential by patch clamp assay relative to control. Type of data set: cell-based. Conditions: CHO cells expressing human ERG.

The source made the active and inactive calls. No cut-off for these calls is given here.

Chain of Kelch-like ECH-associated protein 1 (Homo sapiens) (Q14145 whole entry): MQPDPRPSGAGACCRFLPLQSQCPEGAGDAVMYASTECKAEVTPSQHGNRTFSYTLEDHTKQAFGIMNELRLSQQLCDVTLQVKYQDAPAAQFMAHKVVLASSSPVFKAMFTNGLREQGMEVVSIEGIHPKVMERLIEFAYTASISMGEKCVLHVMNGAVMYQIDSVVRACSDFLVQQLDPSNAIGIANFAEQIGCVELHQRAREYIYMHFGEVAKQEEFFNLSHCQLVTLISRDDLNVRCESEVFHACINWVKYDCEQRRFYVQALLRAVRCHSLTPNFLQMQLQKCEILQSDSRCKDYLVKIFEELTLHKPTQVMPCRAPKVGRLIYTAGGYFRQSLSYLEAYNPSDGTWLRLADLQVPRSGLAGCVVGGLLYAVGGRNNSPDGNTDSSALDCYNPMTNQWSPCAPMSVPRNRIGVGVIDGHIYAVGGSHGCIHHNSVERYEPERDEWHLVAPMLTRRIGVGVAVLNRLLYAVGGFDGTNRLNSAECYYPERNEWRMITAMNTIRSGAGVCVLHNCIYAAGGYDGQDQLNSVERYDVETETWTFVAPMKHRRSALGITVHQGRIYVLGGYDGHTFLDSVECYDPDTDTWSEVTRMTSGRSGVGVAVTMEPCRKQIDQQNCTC
Chain of hERG (KCNH2) (Q12809 whole entry): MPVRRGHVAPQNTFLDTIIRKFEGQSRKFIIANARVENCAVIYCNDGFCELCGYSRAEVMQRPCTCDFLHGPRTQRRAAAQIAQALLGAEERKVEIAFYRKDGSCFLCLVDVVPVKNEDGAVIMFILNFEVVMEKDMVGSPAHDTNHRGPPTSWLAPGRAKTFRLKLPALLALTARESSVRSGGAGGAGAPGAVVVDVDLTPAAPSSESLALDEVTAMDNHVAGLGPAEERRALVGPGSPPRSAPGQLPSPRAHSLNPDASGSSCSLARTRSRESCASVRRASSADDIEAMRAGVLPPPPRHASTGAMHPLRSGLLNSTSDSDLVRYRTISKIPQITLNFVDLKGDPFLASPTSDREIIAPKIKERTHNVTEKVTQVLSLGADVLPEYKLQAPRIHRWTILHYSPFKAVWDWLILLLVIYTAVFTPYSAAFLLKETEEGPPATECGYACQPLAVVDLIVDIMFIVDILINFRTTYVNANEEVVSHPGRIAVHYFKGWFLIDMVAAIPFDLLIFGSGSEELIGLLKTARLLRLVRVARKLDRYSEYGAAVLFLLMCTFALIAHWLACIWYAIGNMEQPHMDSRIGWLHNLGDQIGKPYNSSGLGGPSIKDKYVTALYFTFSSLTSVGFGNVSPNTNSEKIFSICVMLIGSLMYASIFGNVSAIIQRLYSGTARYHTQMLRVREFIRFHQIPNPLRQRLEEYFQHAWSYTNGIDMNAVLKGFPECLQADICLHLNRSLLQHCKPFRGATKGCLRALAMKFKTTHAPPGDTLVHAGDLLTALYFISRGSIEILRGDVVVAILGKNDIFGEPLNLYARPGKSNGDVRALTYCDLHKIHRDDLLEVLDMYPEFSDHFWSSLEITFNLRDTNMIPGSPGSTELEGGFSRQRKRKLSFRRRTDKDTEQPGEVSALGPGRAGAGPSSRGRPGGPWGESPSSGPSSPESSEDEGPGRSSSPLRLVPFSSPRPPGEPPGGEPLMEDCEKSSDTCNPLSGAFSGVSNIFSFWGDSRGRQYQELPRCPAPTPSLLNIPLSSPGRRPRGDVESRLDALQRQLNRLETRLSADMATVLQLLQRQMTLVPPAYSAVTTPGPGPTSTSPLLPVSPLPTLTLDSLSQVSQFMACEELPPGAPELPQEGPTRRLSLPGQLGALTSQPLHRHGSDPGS

As for `COC(=O)[C@]12CCC(C)(C)C[C@H]1[C@H]1C(=O)C=C3[C@@]4(C)C=C(C#N)C(=O)C(C)(C)[C@@H]4CC[C@@]3(C)[C@]1(C)CC2` [BARDOXOLONE METHYL], in the data set on Mus musculus [1], the Activity entry is “Non-Toxic”. The result in the data set on Mus musculus [2], in the data set on Mus musculus [3], in the data set on Mus musculus [4] and with Mus musculus [5] was Active. The Drug metabolism entry in data set [6] and in data set [7] was “Metabolite_Detected” throughout.

The inhibition is the share of the control response that was lost under treatment. With `COC(=O)[C@@H](N)CCC(=O)Nc1ccc(COC2=C(C#N)[C@H](O)[C@]3(C)C4=CC(=O)[C@@H]5[C@@H]6CC(C)(C)CC[C@]6(C(=O)OC)CC[C@@]5(C)[C@]4(C)CC[C@H]3C2(C)C)cc1`, the inhibition entry in [8] was “Dose-dependent effect”. For the same compound, in the data set with Mus musculus [9], the outcome was Active. In addition, the concentration at 0.5 h in data set [10] was found to be 1000 ng/g. The concentration at 1.5 h in data set [11] turned out to be 800 ng/g. Besides, at hERG (KCNH2), the inhibition at 200 µM worked out at 36.1%.
